Values without a mark were called inactive. Activity calls are given as the source filed them.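 How the source made its calls: active means at least one off-target enzyme showing weaker fluorescent probe labeling in any proteome panel; inactive means no off-target enzyme affected in any panel.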

This passage reports number of anti-targets results from PubChem BioAssay AID651628 (The Scripps Research Institute Molecular Screening Center, 2012).

For the assay, the system named is Soluble Proteome. The experiment in a line: proteome-wide probe labelling blockade by competitive ABPP – cell lysate, gel-based fluorescence, soluble and membrane fractions, selectivity assay for PAD4 inhibitor project, late-stage follow-up (AID 651628). As to conditions: MCF7 proteome, CA-Rh gel-based ABPP, anti-target count, at 50 µM, stronger effect = higher value. An outline of the steps: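 Buffer or medium: DPBS; System: MCF7 soluble or membrane proteome; Quantity: proteome protein concentration of 1 mg/ml; Also added: CA-Rh probe, 10 µM; Times: compound pre-incubation 1 h, then probe labelling 1 h, both 25 °C; Control set: DMSO-only reference; Signal: SDS-PAGE separation with in-gel fluorescence scanning of labelled bands.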
Regarding `COC1=C(Br)C(=O)c2nc(-c3ccccn3)ccc2C1=O`, the number of anti-targets was > 5 (active).
For `COC1=C(Br)C(=O)c2ncccc2C1=O`, the number of anti-targets was > 5 (active).
For `COC(=O)c1cccc(-c2ccc3c(n2)C(=O)C(N)=CC3=O)n1` the value was 0; for `COC1=C(N)C(=O)c2nc(-c3nc(C(=O)O)c(C)c(-c4ccc(OC)c(OC)c4O)c3N)ccc2C1=O`, 0; for `NC1=CC(=O)c2cccnc2C1=O`, 0.
For `NC1=CC(=O)c2ccc(-c3cccc(C(=O)O)n3)nc2C1=O` the value was 0; for `COC1=C(N)C(=O)c2ncccc2C1=O`, 0.
In the case of `COC(=O)c1nc(C(=O)OC)c(NC(C)=O)c(-c2ccccc2Br)c1C`, the number of anti-targets was 0.
Then `O=C1C=C(Br)C(=O)c2ncccc21`, with > 5 (active); and `NC1=CC(=O)c2ccc(-c3ccccn3)nc2C1=O`, with 0.
On to `COC1=CC(=O)c2nc(C#N)ccc2C1=O`, for which the number of anti-targets is > 5 (active).
Then `O=C1C(O)=C(O)C(=O)c2ncccc21`, with 3 (active).
Then `COC1=C(I)C(=O)c2nc(C#N)ccc2C1=O`, with > 5 (active).
As to `COC(=O)c1cccc(-c2ccc3c(n2)C(=O)C(Br)=CC3=O)n1`, the number of anti-targets was 0.
